The source made the active and inactive calls.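 The calls were made as follows, unless noted: active = potentiation averaged over duplicate wells exceeding buffer-only control mean by more than 3 SD; inactive = the rest.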

Sequence of Potassium voltage-gated channel subfamily KQT member 2 (Rattus norvegicus) (O88943 whole entry, looked up): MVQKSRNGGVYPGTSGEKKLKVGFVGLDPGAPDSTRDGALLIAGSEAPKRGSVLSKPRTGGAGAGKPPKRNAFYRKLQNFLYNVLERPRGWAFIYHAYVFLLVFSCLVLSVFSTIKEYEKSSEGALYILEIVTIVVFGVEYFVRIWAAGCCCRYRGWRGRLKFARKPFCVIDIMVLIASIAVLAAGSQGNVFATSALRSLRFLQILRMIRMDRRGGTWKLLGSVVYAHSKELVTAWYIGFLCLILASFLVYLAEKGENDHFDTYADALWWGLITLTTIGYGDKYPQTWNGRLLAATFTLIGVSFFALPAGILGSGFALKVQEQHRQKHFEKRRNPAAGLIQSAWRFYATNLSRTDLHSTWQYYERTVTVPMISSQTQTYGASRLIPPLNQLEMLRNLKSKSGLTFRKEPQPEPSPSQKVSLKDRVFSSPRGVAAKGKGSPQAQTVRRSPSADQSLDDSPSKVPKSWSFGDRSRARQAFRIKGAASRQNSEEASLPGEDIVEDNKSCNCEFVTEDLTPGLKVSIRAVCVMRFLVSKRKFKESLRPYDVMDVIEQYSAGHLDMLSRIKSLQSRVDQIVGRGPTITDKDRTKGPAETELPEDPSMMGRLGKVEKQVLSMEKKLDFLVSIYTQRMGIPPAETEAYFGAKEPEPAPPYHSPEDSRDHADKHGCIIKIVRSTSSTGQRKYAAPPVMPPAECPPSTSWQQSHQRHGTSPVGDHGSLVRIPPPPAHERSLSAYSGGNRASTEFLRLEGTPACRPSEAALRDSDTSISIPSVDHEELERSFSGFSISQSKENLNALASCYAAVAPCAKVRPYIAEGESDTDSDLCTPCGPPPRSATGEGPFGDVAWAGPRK
Sequence of Potassium voltage-gated channel subfamily KQT member 1 (Homo sapiens) (P51787 whole entry, looked up): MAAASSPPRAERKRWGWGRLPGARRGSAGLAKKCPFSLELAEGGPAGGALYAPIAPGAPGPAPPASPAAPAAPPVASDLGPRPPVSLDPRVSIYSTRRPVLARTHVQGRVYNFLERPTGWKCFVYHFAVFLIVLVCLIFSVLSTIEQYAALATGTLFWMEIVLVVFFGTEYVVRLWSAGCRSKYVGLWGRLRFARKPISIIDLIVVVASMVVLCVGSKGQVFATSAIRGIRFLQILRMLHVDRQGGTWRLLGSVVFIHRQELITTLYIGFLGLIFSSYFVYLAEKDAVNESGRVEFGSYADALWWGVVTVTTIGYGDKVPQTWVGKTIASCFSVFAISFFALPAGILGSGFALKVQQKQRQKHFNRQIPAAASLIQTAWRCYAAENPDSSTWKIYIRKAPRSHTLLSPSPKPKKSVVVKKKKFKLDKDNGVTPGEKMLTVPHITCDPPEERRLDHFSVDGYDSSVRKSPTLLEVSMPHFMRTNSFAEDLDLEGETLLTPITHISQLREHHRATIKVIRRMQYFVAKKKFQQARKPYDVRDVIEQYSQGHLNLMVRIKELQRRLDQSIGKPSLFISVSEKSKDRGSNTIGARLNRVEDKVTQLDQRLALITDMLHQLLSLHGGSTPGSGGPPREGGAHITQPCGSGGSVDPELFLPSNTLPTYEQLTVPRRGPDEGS

One experiment has as its target Potassium voltage-gated channel subfamily KQT member 1 (Homo sapiens) (UniProt P51787). Kind of experiment: KCNQ1 potassium channel potentiators, confirmation, FluxOR thallium flux, CHO cells, duplicates (AID 493007).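 As to outcome: cells depolarized by a potassium plus thallium sulfate stimulus after compound.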 The settings on record: KCNQ1 cell line, FluxOR thallium flux fluorescence, at 10 µM; stronger effect = higher value, % of reference activator effect, buffer zero. Summed up: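 Material: CHO cells stably expressing the KCNQ1 potassium channel / Times: dye 90 min then compound 20 min, both at room temperature / Detection: kinetic thallium influx fluorescence with FluxOR dye, 10 s baseline, 110 s post-stimulus / Benchmarks: buffer-only wells as 0% and R-L3 activator as 100% / Replicates: each compound tested in duplicate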
Regarding `O=C(c1cc([N+](=O)[O-])cc([N+](=O)[O-])c1)N1CCCc2ccccc21`, the outcome was inactive.

`CCCCCCCCCCC[N+](C)(C)CC/C=C1/c2ccccc2Sc2ccc(Cl)cc21`: the potentiation is 64% (active).

Take `O=c1sc(N2CCN(c3ccccc3F)CC2)nc2ccsc12`: the outcome was inactive.

Turning to `CCOc1ccc(C(=O)C(CCC(CN(C)C)C(=O)c2ccc(OCC)cc2)CN(C)C)cc1` (stereo not drawn), the potentiation was 34.5% (active).

Turning to `Cc1ccc(-c2nc3ncccc3o2)cc1NC(=O)c1cccnc1`, the result was inactive.

Consider `COc1ccc(C(=O)CC(=O)C(=O)Nc2ccccc2Cl)cc1`, for which the potentiation is 25% (active).

As to `O=C(CN1C(=O)CNC1=O)Nc1cccc(C(F)(F)F)c1`, the outcome was inactive.

In the case of `O=C(CNC(=O)c1ccccc1)NCc1ccc(Cl)cc1`, the outcome was inactive.

For the compound `Cc1ccc2cccnc2c1NC(=S)NC(=O)c1ccccc1`, the result was inactive.

For the compound `CC(C)NC(=O)C1(S(=O)(=O)c2ccccc2)CC=CC1`, the outcome was inactive.

Regarding `O=c1c2ccccc2nc(-c2ccc(Cl)c(Cl)c2)n1O`, the potentiation is 244% (active).

With `Cc1cccc(NC(=O)Nc2ccc(OCc3ccccc3)cc2)n1`, the result was inactive.

In the case of `Cc1cc(O)ccc1N=Cc1c(C(F)(F)F)[nH][nH]c1=O`, the result was inactive.

For `Cc1ccccc1-n1cnnc1SCC(=O)N1CCN(c2ccccc2)CC1`, the potentiation is 49.5% (active).

Consider `CCCCN(CCCC)c1cn[nH]c(=O)c1Cl`, for which the result was inactive.

Turning to `CCOC(=O)Cc1csc(NC(=S)NC(=O)C(C)(C)C)n1`, the result was inactive.

With `N=C1S/C(=C\c2ccc(-c3cccc(Cl)c3)o2)C(=O)N1c1nccs1`, the potentiation was 19% (active).

As for `CCN(CC)C(=S)NC(=O)c1ccc(OC)c(Br)c1`, the potentiation is 63.5% (active).

For the compound `COC(=O)c1ccc(CNC(=O)c2ccc(COc3ccccc3)cc2)cc1`, the result was inactive.

In the case of `COc1ccc(/C=N/N=C2/NC(=O)C(c3ccccc3)S2)c(OC)c1` (stereo not drawn), the outcome was inactive.

As to `Cc1nc(NCc2cccnc2)c2c3c(sc2n1)CC(C)CC3` (stereo not drawn), the potentiation was 118% (active).

For the compound `COc1ccc(C)cc1NC(=O)C(=O)NNC(=O)c1ccco1`, the potentiation is 109% (active).

`COc1ccc(-n2nc3c(c2NC(=O)c2ccc4c(c2)OCO4)CS(=O)(=O)C3)cc1`: the potentiation was 75.5% (active).

On to `Fc1cccc(/C=N/Nc2ccc3ccccc3n2)c1`, for which the outcome was inactive.

`Cc1cc(=O)oc2cc(OCC3CC(c4ccccc4Cl)=NO3)ccc12` (stereo not drawn): the potentiation was 30.5% (active).

In the case of `COC(=O)c1ccc(/C=C/c2ccc3cccc(OC)c3n2)cc1`, the outcome was inactive.

Consider `CN1C=CC=C/C1=C1\SC(=S)N(C2CCCCC2)C1=O`, for which the outcome was inactive.

For `S=c1[nH]nc(CSc2nc3ccccc3s2)n1C1CCCCC1`, the potentiation was 31% (active).

On to `COc1cccc(/C=N/Nc2snc(SC)c2C#N)c1O`, for which the result was inactive.

For the compound `N#CCn1c(CCl)nc2ccccc2c1=O`, the result was inactive.

Turning to `O=C(NC(=S)N(Cc1ccccc1)Cc1ccccc1)c1ccccc1F`, the potentiation is 208% (active).

On to `O=C(NC(=S)N1CCCCCC1)c1ccccc1`, for which the outcome was inactive.

In the case of `CCCCC(Nc1ncnc2ccccc12)C(=O)O` (stereo not drawn), the result was inactive.

In the case of `COc1ccccc1C(=O)NNC(=O)C(=O)NC(C)(C)C`, the potentiation was 68% (active).

Consider `CC(=O)c1c(C)[nH]c(C(=O)OCc2nc3ccsc3c(=O)[nH]2)c1C`, for which the outcome was inactive.

Consider `O=C(NCc1ccccc1)C(=O)NCC1CCCN1S(=O)(=O)c1cccs1` (stereo not drawn), for which the result was inactive.

Take `CCN(CC)S(=O)(=O)c1cc(OC)ccc1N=Nc1ccc(O)c2ncccc12`: the potentiation was 37.5% (active).

Regarding `O=C(NC1CC1)C1=NOC(CNc2ncc(C(F)(F)F)cc2Cl)C1` (stereo not drawn), the result was inactive.

Consider `Cc1ccc(Cn2c(SCC(=O)N3CC(=O)Nc4ccccc43)nc3ccccc3c2=O)cc1`, for which the result was inactive.

Another experiment concerns the target Potassium voltage-gated channel subfamily KQT member 2 (Rattus norvegicus) (UniProt O88943). Kind of experiment: rat KCNQ2 channel potentiation, selectivity assay for KCNQ1 potentiator project, KCNQ2-CHO-K1 cells (AID 493009;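 active = mean duplicate potentiation above the buffer control mean plus 5 SD of buffer wells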;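 also: assay conditions were tuned for KCNQ1 rather than KCNQ2 modulators; signal is max minus min fluorescence divided by baseline after thallium stimulus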). The settings on record: FluxOR thallium flux fluorescence, at 10 µM; stronger effect = higher value, scaled: buffer 0, activator control 100.
With `O=C(c1cc([N+](=O)[O-])cc([N+](=O)[O-])c1)N1CCCc2ccccc21`, the result was inactive.

In the case of `CCCCCCCCCCC[N+](C)(C)CC/C=C1/c2ccccc2Sc2ccc(Cl)cc21`, the result was inactive.

As to `O=c1sc(N2CCN(c3ccccc3F)CC2)nc2ccsc12`, the outcome was inactive.

For the compound `CCOc1ccc(C(=O)C(CCC(CN(C)C)C(=O)c2ccc(OCC)cc2)CN(C)C)cc1` (stereo not drawn), the potentiation is 152% (active).

As to `Cc1ccc(-c2nc3ncccc3o2)cc1NC(=O)c1cccnc1`, the outcome was inactive.

Consider `COc1ccc(C(=O)CC(=O)C(=O)Nc2ccccc2Cl)cc1`, for which the outcome was inactive.

In the case of `O=C(CN1C(=O)CNC1=O)Nc1cccc(C(F)(F)F)c1`, the result was inactive.

With `O=C(CNC(=O)c1ccccc1)NCc1ccc(Cl)cc1`, the result was inactive.

`Cc1ccc2cccnc2c1NC(=S)NC(=O)c1ccccc1`: the result was inactive.

Turning to `CC(C)NC(=O)C1(S(=O)(=O)c2ccccc2)CC=CC1`, the result was inactive.

As for `O=c1c2ccccc2nc(-c2ccc(Cl)c(Cl)c2)n1O`, the potentiation is 558% (active).

For `Cc1cccc(NC(=O)Nc2ccc(OCc3ccccc3)cc2)n1`, the result was inactive.

As for `Cc1cc(O)ccc1N=Cc1c(C(F)(F)F)[nH][nH]c1=O`, the outcome was inactive.

`Cc1ccccc1-n1cnnc1SCC(=O)N1CCN(c2ccccc2)CC1`: the potentiation is 206% (active).

As to `CCCCN(CCCC)c1cn[nH]c(=O)c1Cl`, the result was inactive.

With `CCOC(=O)Cc1csc(NC(=S)NC(=O)C(C)(C)C)n1`, the result was inactive.

Take `N=C1S/C(=C\c2ccc(-c3cccc(Cl)c3)o2)C(=O)N1c1nccs1`: the outcome was inactive.

Regarding `CCN(CC)C(=S)NC(=O)c1ccc(OC)c(Br)c1`, the potentiation is 209% (active).

In the case of `COC(=O)c1ccc(CNC(=O)c2ccc(COc3ccccc3)cc2)cc1`, the outcome was inactive.

With `COc1ccc(/C=N/N=C2/NC(=O)C(c3ccccc3)S2)c(OC)c1` (stereo not drawn), the result was inactive.

Turning to `Cc1nc(NCc2cccnc2)c2c3c(sc2n1)CC(C)CC3` (stereo not drawn), the potentiation is 352% (active).

Consider `COc1ccc(C)cc1NC(=O)C(=O)NNC(=O)c1ccco1`, for which the potentiation is 363% (active).

For the compound `COc1ccc(-n2nc3c(c2NC(=O)c2ccc4c(c2)OCO4)CS(=O)(=O)C3)cc1`, the potentiation is 206% (active).

`Fc1cccc(/C=N/Nc2ccc3ccccc3n2)c1`: the result was inactive.

On to `Cc1cc(=O)oc2cc(OCC3CC(c4ccccc4Cl)=NO3)ccc12` (stereo not drawn), for which the outcome was inactive.

For `COC(=O)c1ccc(/C=C/c2ccc3cccc(OC)c3n2)cc1`, the outcome was inactive.

As to `CN1C=CC=C/C1=C1\SC(=S)N(C2CCCCC2)C1=O`, the outcome was inactive.

In the case of `S=c1[nH]nc(CSc2nc3ccccc3s2)n1C1CCCCC1`, the potentiation is 147% (active).

With `COc1cccc(/C=N/Nc2snc(SC)c2C#N)c1O`, the result was inactive.

Turning to `N#CCn1c(CCl)nc2ccccc2c1=O`, the result was inactive.

With `O=C(NC(=S)N(Cc1ccccc1)Cc1ccccc1)c1ccccc1F`, the potentiation was 338% (active).

With `O=C(NC(=S)N1CCCCCC1)c1ccccc1`, the result was inactive.

Consider `CCCCC(Nc1ncnc2ccccc12)C(=O)O` (stereo not drawn), for which the result was inactive.

`COc1ccccc1C(=O)NNC(=O)C(=O)NC(C)(C)C`: the potentiation is 246% (active).

For the compound `CC(=O)c1c(C)[nH]c(C(=O)OCc2nc3ccsc3c(=O)[nH]2)c1C`, the outcome was inactive.

In the case of `O=C(NCc1ccccc1)C(=O)NCC1CCCN1S(=O)(=O)c1cccs1` (stereo not drawn), the result was inactive.

Take `CCN(CC)S(=O)(=O)c1cc(OC)ccc1N=Nc1ccc(O)c2ncccc12`: the potentiation is 148% (active).

Regarding `O=C(NC1CC1)C1=NOC(CNc2ncc(C(F)(F)F)cc2Cl)C1` (stereo not drawn), the result was inactive.

As to `Cc1ccc(Cn2c(SCC(=O)N3CC(=O)Nc4ccccc43)nc3ccccc3c2=O)cc1`, the result was inactive.

The values above are taken from PubChem BioAssay.
